# High-throughput results as filed in PubChem.
# Rev-erbA mod: modulators of human Rev-erb alpha DNA binding | P20393 | Rev-erbα–FITC-DNA binding, fluorescence polarization, 90 min | activity, % at 10 µM | hit rate 0.79% among 370,000 | AID 1259318;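 active = activity above about 14%, limit read from the data; passing the limit was not always enough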;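 also: 0% = DMSO wells with 35 nM protein and 100% = DMSO wells with 750 nM protein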
# NR2E3 ag-1: NR2E3 (human) agonism; GST-NR2E3/biotin-RetCOR TR-FRET, 1536-well; inhibition of corepressor binding, % at 4.78 µM; hit rate 0.12% among 320,000;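 active = percent inhibition above the cutoff of mean plus 3 SD of all tested compounds, set per screening campaign, cut at about 20% in these data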;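 also: 0% = DMSO wells and 100% = biotin wells as full block of FRET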
# Target sequence (Q9Y5X4 whole entry, looked up): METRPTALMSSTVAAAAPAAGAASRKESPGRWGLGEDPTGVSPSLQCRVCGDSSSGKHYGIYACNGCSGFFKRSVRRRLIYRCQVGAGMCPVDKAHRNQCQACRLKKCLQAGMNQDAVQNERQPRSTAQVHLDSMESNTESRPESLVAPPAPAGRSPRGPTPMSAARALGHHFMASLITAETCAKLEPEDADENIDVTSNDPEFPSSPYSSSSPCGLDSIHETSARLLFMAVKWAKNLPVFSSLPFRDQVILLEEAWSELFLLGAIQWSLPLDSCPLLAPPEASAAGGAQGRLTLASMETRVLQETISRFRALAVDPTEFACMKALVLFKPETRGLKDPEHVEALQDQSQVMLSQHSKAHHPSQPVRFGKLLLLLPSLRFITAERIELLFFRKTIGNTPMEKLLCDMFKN
#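 Material – GST-tagged NR2E3 plus biotinylated RetCOR corepressor · Quantity – NR2E3 fusion 1.35 nM · Times – 5 h incubation at 4 °C · Medium – pH 7.5 Tris-based buffer · Technique – TR-FRET, Eu(K)-anti-GST donor, streptavidin-D2 acceptor, ex 340, em 617/671 nm · Benchmarks – high control biotin, low control 0.6% DMSO · Format – 1536-well plates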
# PG9 binder: PG9 antibody binding by small molecule; AID 624416; inhibition, % at 6.7 µM; hit rate 0.43% among 360,000; TR-FRET gp120-PG9 antibody binding; in the data active = inhibition above about 8.5%
# NR2E3 ag-2: agonists of human NR2E3 nuclear receptor; CHO-S Gal4-NCOR/VP16-NR2E3 two-hybrid, luciferase; inhibition of corepressor binding, % at 3.98 µM; hit rate 0.35% among 360,000; AID 602229;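 active = inhibition above the mean of all tested compounds plus 3 SD, cut at about 70% in these data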;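 also: 0% = DMSO with NR2E3 transfected cells and 100% = cells lacking NR2E3 construct; higher means lower luciferase signal from less NR2E3 corepressor binding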
# PG9 binder conf: PG9 antibody binding, confirmed | TR-FRET PG9 antibody binding, biochemical | inhibition, % at 6.7 µM | shares compounds with PG9 binder | hit rate 90% among 1,500; in the data active = inhibition above about 9%
# PGV04 Ab binding: counter-screen for PG9 binders: binding control antibody PGV04; shares compounds with PG9 binder; TR-FRET PGV04 antibody-gp120 binding, biochemical; inhibition, % at 6.7 µM; hit rate 95% among 1,500; AID 651604; in the data active = inhibition above about 9.5%
# PG9 bind DR: PG9 antibody binding, dose response; shares compounds with PG9 binder; TR-FRET PG9 antibody-gp120 binding inhibition; IC50, µM; 95 tested, under 10 active; AID 651848; in the data active = IC50 below about 10 µM
# PGV04 binding DR: binds control antibody PGV04 in PG9 counter-screen; TR-FRET binding to control antibody PGV04; IC50, µM; hit rate 20% among 95; shares compounds with PG9 binder; AID 651937
# PG126 DR counter: counter-screen for PG9 binders: binding to control antibody PG126. IC50, µM. shares compounds with PG9 binder. hit rate 20% among 95. TR-FRET binding to antibody PG126, counterscreen
# An asterisk follows results filed as active; i = inactive; . = not tested or not shown. This is a sample that favours compounds with a hit; in the whole collection about 1.5% have one here. Rule as the data show it, unless noted: active = IC50 below about 9 µM; inactive = the rest.
SMILES,Rev-erbA mod,NR2E3 ag-1,PG9 binder,NR2E3 ag-2,PG9 binder conf,PGV04 Ab binding,others
CCOC(=O)[C@H](Cc1ccccc1)NC(=O)[C@H]1C[C@@]2(N3CCCCC3)c3ccccc3N(C(=O)OC(C)(C)C)[C@H]2N1C(=O)OC(C)(C)C,-3.3,.,.,.,.,.,
COc1ccc(-c2ncn(CCc3ccccc3OC)c2C(C)C)cc1,4.5,.,1.5,.,.,.,
O=C(Nc1nccs1)c1ccc(COc2ccccc2)o1,8.3,-0.5,9.3*,-79.7,12.8*,20.4*,
CCN(CC)C(=O)c1oc2ccc(S(=O)(=O)N3CCCCCC3)cc2c1C,.,4.3,2.1,-0.8,.,.,
COc1cc(OC)cc(-c2c(Sc3ccccc3)c3cc(-c4ccc(OC)c(OC)c4)ccc3n2C)c1,13.6,.,18.9*,-4.0,33.7*,19.1*,PG9 bind DR=i;PGV04 binding DR=i;PG126 DR counter=i
Cc1ccccc1-c1cccc2c3c([nH]c12)[C@@H]1C[C@H]2[C@@H](CN1CC3)[C@H](C)ON2C,9.1,.,.,.,.,.,
Cc1sc2nc(-c3ccco3)oc(=O)c2c1C,3.4,3.7,3.6,-1.4,.,.,
Cc1ccc(S(=O)(=O)CCC(=O)N(CCCN2CCOCC2)c2nc3ccccc3s2)cc1,4.9,-1.2,9.6*,-48.5,6.6,10.6*,
Cc1cc(O)c(/C=N/OCc2ccc(Cl)cc2Cl)c(=O)o1,3.6,2.2,-0.8,-5.5,.,.,
CN(C)C1(CNC(=O)CC(NC(=O)c2ccccc2Cl)c2ccccc2)CCCCC1 (stereo not given),9.3,3.8,17.2*,-24.7,8.9*,9.6*,
COc1ccc2c(c1)NC(=O)[C@@]2(CCN1C(=O)c2ccccc2C1=O)c1[nH]c2ccccc2c1CCN1C(=O)c2ccccc2C1=O,2.4,.,.,.,.,.,
O=C(Nc1ccc2nn(-c3ccccc3)nc2c1)c1ccc2c(c1)OCCO2,14.4,-1.4,1.6,-115.7,.,.,
C#CCN(CC=C)Cc1ccc(OC)cc1OC,-5.5,.,.,.,.,.,
COc1cc(-n2c(C)nc3cc(C(=O)N4CC(C)CC(C)C4)ccc32)cc(OC)c1OC (stereo not given),-0.9,.,.,.,.,.,
CCC1(C)Cc2ccccc2-c2nc(SC)[nH]c(=O)c21 (stereo not given),1.4,0.3,13.1*,-25.9,9.4*,8.6,PG9 bind DR=>67.1;PGV04 binding DR=>67.1;PG126 DR counter=>67.1
S=c1[nH]nc(-c2cccc(Br)c2)o1,-6.4,13.4,27.4*,-12.1,27.6*,39.2*,
COc1ccc(-c2c(Sc3ccccc3)c3cc(-c4ccc(OC)c(F)c4)ccc3n2C)cc1,2.7,.,26.5*,8.0,-12.6,36.0*,
CCOCCCn1c(SCC(=O)Nc2ccc(OC)cc2)nc2ccccc2c1=O,4.2,2.5,47.9*,-13.4,47.5*,54.7*,
COc1ccc(/C=C2\SC(=O)N(CC(=O)Nc3cccnc3)C2=O)cc1OC,7.6,-1.6,-3.5,3.5,.,.,
O=c1oc2cc(O)ccc2c2ccccc12,-4.9,12.8,22.3*,-8.2,28.6*,37.5*,
COC(=O)c1ccsc1NC(=O)c1ccc2c(c1)OCCO2,8.2,2.1,-0.3,-8.2,.,.,
Cc1cccc(CCNS(=O)(=O)c2ccc3c(c2)oc(=O)n3C)c1,6.6,-0.2,18.1*,10.7,5.2,7.4,
COC(=O)[C@]12C[C@H](CC(=O)N3CCN(C(=O)C4CC4)CC3)C(=O)N(Cc3ccco3)C1=C[C@H](COCc1ccccc1)O[C@@H]2C,0.6,.,.,.,.,.,
Cc1ccc2c(c1)-c1c(cnn1CC(=O)NCCc1cccc(F)c1)CO2,-3.1,.,.,.,.,.,
O=c1[nH]c2cc(O)ccc2c2ccccc12,-3.2,.,36.7*,-9.9,38.5*,47.5*,
Cc1cc(NC(=O)c2ccc3c(c2)C(=O)N(CCC(C)C)C3=O)no1,-2.5,-1.0,11.9*,-22.1,6.7,7.9,
